# Where “and” joins values, the source holds several entries; their conditions need not be identical. Equal values may be shown once. Calls of active or inactive are those of the source. No cut-off for these calls is given here.
# How the values were obtained:
# [1] = target: T1, Adrenergic receptor alpha-2 (Homo sapiens) (UniProt P08913+P18825+P18089); experiment: Compound was evaluated for alpha-2 adrenergic receptor activity in the phenoxybenzamine (PBZ) - pretreated dog saphenous vein, effective dose of norepinephrine (NE); format: tissue-based; settings: Canis lupus familiaris, target entry is the homologue from another species
# Summary of the method: (§1)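 Beagle lateral saphenous vein rings (3-4 mm, either sex) in bicarbonate buffer with cocaine, hydrocortisone and propranolol, gassed with 95% O2/5% CO2 at 37 °C, pH 7.45, under 2 g. After maximal NE (1 × 10^-4 M) contraction and 60 min wash, exposed to phenoxybenzamine 1 × 10^-7 M for 30 min, then washed 60 min. Control cumulative NE curve, washout, then test-compound curve in the same tissue. Molar ED50 from isometric contraction.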
# [2] = target: T1, Adrenergic receptor alpha-2 (Homo sapiens); experiment: Compound was evaluated for alpha-2 adrenergic receptor activity in the phenoxybenzamine (PBZ) - pretreated dog saphenous vein, effective dose (CPD); format: tissue-based; settings: Canis lupus familiaris, target entry is the homologue from another species; summary of the method: as §1
# [3] = target: T2, Adrenergic receptor alpha-1 (Homo sapiens) (UniProt P35348+P25100+P35368); experiment: Compound was evaluated for alpha-1 adrenergic receptor activity in isolated rabbit aortic tissue, effective dose of norepinephrine (NE); settings: Oryctolagus cuniculus; target entry is the homologue from another species
# Summary of the method: (§2)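 Helical aortic strip in 10-mL bath of Krebs buffer, pH 7.4, under 2 g initial tension and equilibrated 1 h with four washes. Cumulative norepinephrine curve run from 1 × 10^-8 to 1 × 10^-3 M, each response allowed to plateau. After washout, tension reset to 2 g and a cumulative test-compound curve run in the same tissue. Isometric contraction recorded; molar ED50 taken for each.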
# [4] = target: T2, Adrenergic receptor alpha-1 (Homo sapiens); experiment: Compound was evaluated for alpha-1 adrenergic activity in isolated rabbit aortic tissue, effective dose (CPD); format: tissue-based; settings: Oryctolagus cuniculus; Aorta; target entry is the homologue from another species; summary of the method: as §2
# [5] = Compound was evaluated for the percent of maximum response of the tissue to NE; format: functional
# [6] = target: T2, Adrenergic receptor alpha-1 (Homo sapiens); experiment: Compound was evaluated for alpha-1 adrenergic receptor activity in isolated rabbit aortic tissue, effective dose (CPD); settings: Oryctolagus cuniculus; target entry is the homologue from another species; summary of the method: as §2
# [7] = target: T1, Adrenergic receptor alpha-2 (Homo sapiens); experiment: Compound was evaluated for alpha-2 adrenergic receptor activity in the phenoxybenzamine (PBZ) - pretreated dog saphenous vein, effective dose (CPD); inactive; format: tissue-based; settings: Canis lupus familiaris, target entry is the homologue from another species
# [8] = Compound was evaluated for the percent of maximum response of the tissue to NE; IA=Inactive; format: functional
# [9] = target: T2, Adrenergic receptor alpha-1 (Homo sapiens); experiment: Compound was evaluated for alpha-1 adrenergic receptor activity in isolated rabbit aortic tissue, effective dose (CPD); IA=Inactive; settings: Oryctolagus cuniculus; target entry is the homologue from another species
# Summary of the method: (§3)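 Helical aortic strip in Krebs buffer (pH 7.4) at 2 g initial tension, equilibrated 1 h with four washes; isometric contraction recorded. Cumulative norepinephrine curve (1 × 10^-8 to 1 × 10^-3 M), each step to plateau; washes every 10-15 min for 60-90 min, tension reset to 2 g, then cumulative test-compound curve in the same tissue. Molar ED50 values; index (ED50 NE/ED50 CPD) computed per experiment.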
# [10] = target: T2, Adrenergic receptor alpha-1 (Homo sapiens); experiment: Compound was evaluated for alpha-1 adrenergic activity in isolated rabbit aortic tissue, effective dose of norepinephrine (NE); format: tissue-based; settings: Oryctolagus cuniculus; Aorta; target entry is the homologue from another species; summary of the method: as §3
# [11] = target: T1, Adrenergic receptor alpha-2 (Homo sapiens); experiment: Compound was evaluated for alpha-2 adrenergic receptor activity in the phenoxybenzamine (PBZ) - pretreated dog saphenous vein, effective dose (CPD); Inactive; format: tissue-based; settings: Canis lupus familiaris, target entry is the homologue from another species; summary of the method: as §1
SMILES,ED50 [1],ED50 [2],ED50 [3],ED50 [4],Emax [5],ED50 [6],ED50 [7],Emax [8],ED50 [9],ED50 [10],ED50 [11]
C[C@@H]1CCc2c(ccc(O)c2O)[C@H]1C1=NCCN1,560 nM,4500 nM,48 nM,4390 nM,–,–,–,–,–,–,–
Oc1ccc2c(c1O)SCC[C@@H]2C1=NCCN1,526 nM,19 nM,219 nM,–,129 and 105,20 nM,–,–,–,–,–
Oc1ccc2c(c1O)OCC[C@@H]2C1=NCCN1,720 nM,35 nM,67 nM,–,118 and 107,35 nM,–,–,–,–,–
CCC1(CC)CC[C@H](C2=NCCN2)c2ccc(O)c(O)c21,603 nM,–,98 nM,–,44,47000 nM,inactive,inactive,–,–,–
Oc1ccc2c(c1O)CCCC2C1=NCCN1 (stereo unspecified),720 nM,5 nM,140 nM,–,114 and 102,17 nM,–,–,–,–,–
Oc1ccc2c(c1O)CC[C@@H](c1ccccc1)[C@@H]2C1=NCCN1,519 nM,inactive,–,–,–,–,–,inactive,inactive,73 nM,–
CC1(C)CC[C@H](C2=NCCN2)c2ccc(O)c(O)c21,1240 nM,–,125 nM,–,100,284 nM,–,inactive,–,–,inactive
C[C@]1(C2=NCCN2)CCCc2c1ccc(O)c2O,924 nM,6100 nM,41 nM,–,69 and 76,16600 nM,–,–,–,–,–

# Source: ChEMBL document CHEMBL1123532, “Conformationally defined adrenergic agents. 3. Modifications to the carbocyclic ring of 5,6-dihydroxy-1-(2-imidazolinyl)tetralin: improved separation of alpha 1 and alpha 2 adrenergic activities” (J Med Chem, 1986)
